Assay results as given in ChEMBL document CHEMBL4715891, “Development of sulfahydantoin derivatives as β-lactamase inhibitors” (Bioorg Med Chem Lett, 2021).

Key:
Bacteria [1] = assay: Inhibition of 15N-Labeled beta lactamase TEM-1 (unknown origin) over expressed in Escherichia coli BL21(DE3) cells assessed as residual activity at 1 mM by CENTA relative to control
Method in brief: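 TEM-1 (116 nM) screened with inhibitor at 1 mM, hydrolysis of chromogenic CENTA at 300 μM (~8× Km of 36 μM) followed. Activity expressed relative to positive control lacking inhibitor, mean ± standard deviation of at least three replicates. Enzyme purity >83% by SDS-PAGE.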

Bacteria [2] = assay: Inhibition of 15N-Labeled beta lactamase TEM-1 G1u104Lys/Gly238Ser double mutant (unknown origin) over expressed in Escherichia coli BL21(DE3) cells assessed as residual activity at 1 mM by CENTA relative to control
Method in brief: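 TEM-15 produced in E. coli, purified to >83% by SDS-PAGE, used at 56 nM. Inhibitor screened at 1 mM against hydrolysis of the chromogenic substrate CENTA (300 μM). Activity expressed relative to the positive control without inhibitor, as mean ± standard deviation of at least three replicates.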

[3] = Noncompetitive inhibition of 15N-Labeled beta lactamase TEM-1 (unknown origin) over expressed in Escherichia coli BL21(DE3) cells by CENTA; set-up: species or system Bacteria
[4] = Inhibition of 15N-Labeled beta lactamase TEM-1 (unknown origin) over expressed in Escherichia coli BL21(DE3) cells by CENTA; set-up: species or system Bacteria
Method in brief: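 IC50 against TEM-1 from CENTA (300 μM) hydrolysis using two-fold inhibitor dilutions; value derived by fitting a dose-response curve. Enzyme purity >83% by SDS-PAGE.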

[5] = Competitive inhibition of 15N-Labeled beta lactamase TEM-1 (unknown origin) over expressed in Escherichia coli BL21(DE3) cells by CENTA; set-up: species or system Bacteria
[6] = Uncompetitive inhibition of 15N-Labeled beta lactamase TEM-1 (unknown origin) over expressed in Escherichia coli BL21(DE3) cells by CENTA; set-up: species or system Bacteria
[7] = Inhibition of 15N-Labeled beta lactamase TEM-1 G1u104Lys/Gly238Ser double mutant (unknown origin) over expressed in Escherichia coli BL21(DE3) cells by CENTA; set-up: species or system Bacteria
Method in brief: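 TEM-15 from E. coli expression, purified to >83% by SDS-PAGE. Hydrolysis of the chromogenic substrate CENTA (300 μM) monitored across two-fold inhibitor dilutions. IC50 obtained by fitting a dose-response curve.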

Structure (SMILES)	Activity (Bacteria [1]) [%]	Activity (Bacteria [2]) [%]	Ki [3] [µM]	IC50 [4] [µM]	Ki [5] [µM]	Ki [6] [µM]	IC50 [7] [µM]
O=C(O)CN1C(=O)[C@H](Cc2ccc(F)cc2)N(Cc2ccc([N+](=O)[O-])cc2)S1(=O)=O	101						
O=C(O)CN1C(=O)[C@H](Cc2ccc(Br)cc2)N(Cc2ccc(Br)cc2)S1(=O)=O	10	0	300	300	32	268	130
COc1ccc(CN2[C@@H](Cc3ccc(F)cc3)C(=O)N(CC(=O)O)S2(=O)=O)cc1	124						
COc1ccc(CN2[C@@H](Cc3ccc(Br)cc3)C(=O)N(CC(=O)O)S2(=O)=O)cc1	92						
O=C(O)CN1C(=O)[C@H](Cc2ccc(F)cc2)N(Cc2ccc(Br)cc2)S1(=O)=O	34	53	510	510	55	455	
O=C(O)CN1C(=O)[C@H](Cc2ccc(Br)cc2)N(Cc2ccc([N+](=O)[O-])cc2)S1(=O)=O	100						
